Data set [1] has as its target T1, Mu-type opioid receptor (Homo sapiens, UniProt P35372). The experiment in a line: Displacement of [3H]DAMGO from human mu opioid receptor expressed in CHO cells after 60 mins by liquid scintillation counting. It is filed as cell-based. On the technique in general: In a radioligand displacement assay an active substance lowers the binding of a labelled ligand.
Data set [2] has as its target T2, Kappa-type opioid receptor (Homo sapiens, UniProt P41145). The data set can be described thus: Displacement of [3H]U69593 from human kappa opioid receptor expressed in CHO cells after 60 mins by liquid scintillation counting. It is filed as cell-based. In short, it runs like this:
(§1)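 Membranes from CHO cells stably expressing one human opioid receptor, incubated at 25 °C in 50 mM Tris-HCl pH 7.5 with radioligand: [3H]DAMGO 0.25 nM (60 min), [3H]U69,593 1 nM (60 min), [3H]naltrindole 0.2 nM (3 h). […] Filtered on glass fibre (PEI-soaked for kappa), washed, scintillation counted; IC50 by log-probit fit, Ki via Cheng–Prusoff.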

Data set [3] deals with T1, Mu-type opioid receptor. The data set can be described thus: Antagonist activity at human mu opioid receptor expressed in CHO cells assessed as inhibition of DAMGO-stimulated [35S]GTPgammaS binding. The format is functional, cell-based. (In general: Binding of GTPγS marks nucleotide exchange on a G protein.)
Data set [4] addresses T2, Kappa-type opioid receptor. The data set can be described thus: Agonist activity at human kappa opioid receptor expressed in CHO cells assessed as stimulation of [35S]GTPgammaS binding. The format is functional, cell-based. In a few lines: (§2)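 Agonist mode: 12 concentrations of each compound incubated with CHO cells expressing the receptor named in the line; agonist-stimulated [35S]GTPγS binding measured.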

Data set [5] addresses Delta-type opioid receptor (Homo sapiens, UniProt P41143). The data set can be described thus: Displacement of [3H]naltrindole from human delta opioid receptor expressed in CHO cells after 3 hrs by liquid scintillation counting. The format is cell-based. In a few lines:
as §1

Data set [6] addresses T2, Kappa-type opioid receptor. The data set can be described thus: Antagonist activity at human kappa opioid receptor expressed in CHO cells assessed as inhibition of U50488-stimulated [35S]GTPgammaS binding. The format is functional, cell-based.
Data set [7] deals with T2, Kappa-type opioid receptor. The experiment in a line: Agonist activity at human kappa opioid receptor expressed in CHO cells assessed as maximal stimulation of [35S]GTPgammaS binding relatiev to U50488. It is filed as functional, cell-based. In short, it runs like this: as §2
Data set [8] addresses T1, Mu-type opioid receptor. The data set can be described thus: Agonist activity at human mu opioid receptor expressed in CHO cells assessed as maximal stimulation of [35S]GTPgammaS binding relatiev to DAMGO. The format is functional, cell-based. In short, it runs like this:
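12 concentrations of each compound incubated with CHO cells expressing the mu receptor; [35S]GTPγS binding stimulation measured, maximal stimulation taken as Emax.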

In data set [9] the target is T1, Mu-type opioid receptor. The data set can be described thus: Agonist activity at human mu opioid receptor expressed in CHO cells assessed as stimulation of [35S]GTPgammaS binding. It is filed as functional, cell-based.
For data set [10], the species on record is Homo sapiens. The data set can be described thus: Selectivity ratio of Ki for human delta opioid receptor to Ki for human kappa opioid receptor.
Data set [11] is described as follows: Chemical stability assessed as hydrolysis half life in presence of porcine liver esterase. Particulars: pig, isolated protein. It is filed as ADME.
Data set [12] is described as follows: Chemical stability at pH 7.4 buffer assessed as hydrolysis half life. The format is physicochemical.
The target in data set [13] is T1, Mu-type opioid receptor. The experiment in a line: Antagonist activity at human mu opioid receptor expressed in CHO cells assessed as inhibition of DAMGO-stimulated [35S]GTPgammaS binding at 10 uM. It is filed as functional, cell-based.

The values below come from ChEMBL document CHEMBL1154777 (J Med Chem, 2009).

Active and inactive are the calls of the source. The calls are words filed in the database; no cut-off is given here.

T1 sequence (P35372 whole entry): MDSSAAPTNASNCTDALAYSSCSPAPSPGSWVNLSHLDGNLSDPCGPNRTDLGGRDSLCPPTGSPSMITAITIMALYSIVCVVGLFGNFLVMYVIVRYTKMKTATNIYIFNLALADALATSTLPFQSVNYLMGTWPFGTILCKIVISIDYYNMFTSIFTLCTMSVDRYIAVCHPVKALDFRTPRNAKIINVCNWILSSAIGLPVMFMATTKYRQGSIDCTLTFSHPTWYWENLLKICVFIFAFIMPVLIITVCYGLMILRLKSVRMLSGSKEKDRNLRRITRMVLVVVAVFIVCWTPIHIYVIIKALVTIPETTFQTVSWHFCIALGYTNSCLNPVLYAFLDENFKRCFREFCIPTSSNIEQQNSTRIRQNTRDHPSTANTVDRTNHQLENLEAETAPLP
Chain of Delta-type opioid receptor (P41143 whole entry): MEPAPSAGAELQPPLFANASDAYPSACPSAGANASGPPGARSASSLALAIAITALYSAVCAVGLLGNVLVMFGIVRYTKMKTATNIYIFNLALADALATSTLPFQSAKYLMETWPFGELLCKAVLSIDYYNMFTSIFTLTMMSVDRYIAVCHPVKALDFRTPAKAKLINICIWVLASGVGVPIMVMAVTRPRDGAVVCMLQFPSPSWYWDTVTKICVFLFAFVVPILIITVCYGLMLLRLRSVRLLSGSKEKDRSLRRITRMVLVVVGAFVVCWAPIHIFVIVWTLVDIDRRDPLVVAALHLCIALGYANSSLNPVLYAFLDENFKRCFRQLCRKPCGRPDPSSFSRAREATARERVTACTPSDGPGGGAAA
T2 sequence (P41145 whole entry): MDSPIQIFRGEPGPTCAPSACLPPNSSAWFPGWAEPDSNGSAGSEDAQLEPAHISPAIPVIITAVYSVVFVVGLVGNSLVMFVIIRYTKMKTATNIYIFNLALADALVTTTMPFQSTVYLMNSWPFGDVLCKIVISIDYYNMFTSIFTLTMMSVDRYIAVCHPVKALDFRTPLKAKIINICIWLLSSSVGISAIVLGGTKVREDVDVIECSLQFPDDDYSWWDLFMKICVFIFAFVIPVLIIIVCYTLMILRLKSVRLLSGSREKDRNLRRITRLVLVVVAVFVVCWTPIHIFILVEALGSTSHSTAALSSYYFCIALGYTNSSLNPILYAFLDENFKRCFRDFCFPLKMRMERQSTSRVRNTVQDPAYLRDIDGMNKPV

Consider `O=C(O)CCCCCCCCC(=O)Oc1ccc2c(c1)[C@@]13CCCC[C@H]1[C@@H](C2)N(CC1CCC1)CC3`, for which the results for the Ki in data set [1], in data set [2] and in data set [5] were 0.71 nM, 0.29 nM and 18 nM, respectively. The Imax entry in data set [3] and in data set [6] was “inactive” in each case. In addition, the IC50 entry in data set [3] (cho) and in data set [6] was “Not Active” each time. The EC50 (commonly the concentration giving half of the maximal effect) in [4] was 2.8 nM; in data set [9], 3 nM. Moreover, the Emax (as a rule, the size of the effect at its maximum, as opposed to the concentration needed) in [7] was 75%; in data set [8], 110%.
Take `CC(C)(CCCCCCC(C)(C)C(=O)Oc1ccc2c(c1)[C@@]13CCCC[C@H]1[C@@H](C2)N(CC1CCC1)CC3)C(=O)O`: the Ki (commonly a measure of affinity in units of concentration, obtained from inhibition or displacement) was found to be 47 nM in data set [1], 18 nM in data set [2] and 390 nM in data set [5]. The Ratio Ki in data set [10] is 22.
Turning to `CC(CCCCCCC(C)C(=O)Oc1ccc2c(c1)[C@@]13CCCC[C@H]1[C@@H](C2)N(CC1CCC1)CC3)C(=O)Oc1ccc2c(c1)[C@@]13CCCC[C@H]1[C@@H](C2)N(CC1CCC1)CC3` (stereo partly drawn), the values for the Ki in data set [1], in data set [2] and in [5] were 0.95 nM, 0.62 nM and 37 nM, respectively. In addition, in data set [3], the Imax came out at 50%. Besides, the IC50 (in general, the concentration that gives 50% inhibition) in data set [3] (read-out: IC50) is 140 nM; in data set [6], “Not Active”. For the same molecule, the figures for the EC50 in data set [4] and in data set [9] were 7.3 nM and 7.1 nM, respectively. Moreover, the t1/2 is 2.18 h in data set [11] and 1.38 h in data set [12]. The Ratio Ki in data set [10] is 60. In data set [6], the Imax result was “inactive”. Further, the Emax in data set [7] was found to be 54%; in data set [8] it was 26%.
On to `C=CCN1CC[C@]23c4c5ccc(OC(=O)CCCCCCCCC(=O)Oc6ccc7c(c6)[C@@]68CCCC[C@H]6C(C7)N(CC6CCC6)CC8)c4O[C@H]2CCC[C@H]3[C@H]1C5`, for which the Ki in data set [1] stood at 0.43 nM; in data set [2] it was 0.13 nM; in data set [5], 39 nM. In addition, the Imax in data set [3] came to 73%. Further, the figures for the IC50 in [3] (read-out: IC50) and in data set [6] were 25 nM and “Not Active”, respectively. In addition, the figures for the EC50 in data set [4] and in data set [9] were 1.6 nM and 2 nM, respectively. Moreover, in [10], the Ratio Ki was 300. Besides, the Imax entry in data set [6] is “inactive”. For the same molecule, the maximal response (Emax) in data set [7] was determined as 86%; in [8], 34%.
Turning to `CC(CCCCC(C)C(=O)Oc1ccc2c(c1)[C@@]13CCCC[C@H]1[C@@H](C2)N(CC1CCC1)CC3)C(=O)Oc1ccc2c(c1)[C@@]13CCCC[C@H]1[C@@H](C2)N(CC1CCC1)CC3` (stereo partly drawn), the Ki in data set [1] is 2.9 nM; in data set [2] it was 2.2 nM; in data set [5], 50 nM. Besides, the figures for the t1/2 in data set [11] and in data set [12] were 1.9 h and 3.68 h, respectively. Besides, in [10], the Ratio Ki worked out at 23.
`CC(C)(CCCCCCC(C)(C)C(=O)Oc1ccc2c(c1)[C@@]13CCCC[C@H]1[C@@H](C2)N(CC1CCC1)CC3)C(=O)OCc1ccccc1`: the Ki was 8.6 nM in [1], 4.7 nM in [2] and 210 nM in data set [5]. Besides, in data set [10], the Ratio Ki worked out at 45.
On to `O=C(CCCCCCCCC(=O)Oc1ccc2c(c1)[C@@]13CCCC[C@H]1[C@@H](C2)N(CC1CCC1)CC3)Oc1ccc2c(c1)[C@@]13CCCC[C@H]1[C@@H](C2)N(CC1CCC1)CC3`, for which, in data set [3], the Imax is 44%. Further, the t1/2 in data set [11] is 1.83 h. For the same molecule, in data set [10], the Ratio Ki was determined as 90. In data set [6], the IC50 entry is listed as “Not Active” and the Imax result was “inactive”. The t1/2 in data set [12] turned out to be 0.767 h. For the same molecule, the Emax in [7] turned out to be 65%.
Regarding `CC(CCCCCCC(C)C(=O)Oc1ccc2c(c1)[C@@]13CCCC[C@H]1[C@@H](C2)N(CC1CCC1)CC3)C(=O)O` (stereo partly drawn), the Ki amounted to 0.46 nM in data set [1], 0.42 nM in data set [2] and 20 nM in data set [5]. In addition, the IC50 result in data set [3] (cho) and in data set [6] was “Not Active” throughout. Moreover, the EC50 in data set [4] is 4.9 nM; in [9] it was 13 nM. In addition, in data set [10], the Ratio Ki amounted to 48. Besides, in data set [6], the Imax result is “inactive”. Further, in data set [13], the Imax was 48%. Moreover, the Emax in [7] was found to be 58%; in data set [8] it was 25%.
On to `COC(=O)C(C)CCCCCCC(C)C(=O)Oc1ccc2c(c1)[C@@]13CCCC[C@H]1[C@@H](C2)N(CC1CCC1)CC3` (stereo partly drawn), for which the Ki in [1] came to 1.7 nM; in [2], 0.94 nM; in data set [5] it was 42 nM. Further, the Ratio Ki in data set [10] was found to be 45.
For `CC(C)(CCCCCCC(C)(C)C(=O)Oc1ccc2c(c1)[C@@]13CCCC[C@H]1[C@@H](C2)N(CC1CCC1)CC3)C(=O)Oc1ccc2c(c1)[C@@]13CCCC[C@H]1[C@@H](C2)N(CC1CCC1)CC3`, the results for the Ki in data set [1], in data set [2] and in [5] were 0.47 nM, 0.47 nM and 15 nM, respectively. Moreover, in data set [3], the Imax came out at 50%. Also, the IC50 is 81 nM in data set [3] (read-out: IC50) and “Not Active” in [6]. Further, the EC50 in data set [4] worked out at 6.4 nM; in data set [9] it was 11 nM. In addition, the t1/2 in [11] worked out at 1.67 h; in data set [12] it was 1.68 h. Moreover, the Ratio Ki in data set [10] was 32. Further, in data set [6], the Imax entry is “inactive”. In addition, the Emax was 60% in [7] and 40% in [8].
